Laboratory results reported in ChEMBL document CHEMBL1151475, “Thiopurine drugs azathioprine and 6-mercaptopurine inhibit Mycobacterium paratuberculosis growth in vitro” (2008).

Experiments:
Format in all cases: functional
Escherichia coli [1] = assay: Antituberculosis activity against Escherichia coli ATCC 25922 clinical isolate assessed as minimum drug level required for killing after 56 days by MGIT 960 susceptibility test
Mycolicibacterium phlei = assay: Antituberculosis activity against Mycobacterium phlei ATCC 11758 assessed as minimum drug level required for killing after 56 days by MGIT 960 susceptibility test
Outline: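 Duplicate MGIT ParaTB tubes with egg yolk and supplement received 10^5 to 10^6 CFU and thiopurine (in 0.05 M NaOH/10 mM PBS) at final 0.5 to 64.0 μg/ml, plus 128.0 μg/ml for some strains. Tubes were incubated at 37°C in the MGIT 960. The value is the minimum concentration whose tubes never signalled positive by 56 days.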

Mycobacterium avium = assay: Antituberculosis activity against Mycobacterium avium WSLH1544 isolated from water assessed as minimum drug level required for inhibition by MGIT 960 susceptibility test
Outline: (§1)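 10^5 to 10^6 CFU from single-cell suspensions inoculated in duplicate into MGIT ParaTB medium with supplement and egg yolk. Drugs were at final 0.5–64.0 μg/ml, with 128.0 μg/ml added for some strains. Tubes were incubated at 37°C in MGIT 960. Inhibition is the lowest concentration giving a time to detection longer than a drug-free 1:100 inoculum control. Killing is no positive signal through 56 days.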

[2] = test system: Mycobacterium avium subsp. paratuberculosis; assay: Antituberculosis activity against Mycobacterium paratuberculosis B236 isolated from bovine assessed as minimum drug level required for killing after 56 days by MGIT 960 susceptibility test; outline: as §1
[3] = test system: Mycobacterium avium subsp. paratuberculosis; assay: Antituberculosis activity against Mycobacterium paratuberculosis UCF-7 isolated from Crohn's disease patient assessed as minimum drug level required for inhibition by MGIT 960 susceptibility test; outline: as §1
[4] = test system: Mycobacterium avium subsp. paratuberculosis; assay: Antituberculosis activity against Mycobacterium paratuberculosis JTC303 isolated from bovine assessed as minimum drug level required for inhibition by MGIT 960 susceptibility test; outline: as §1
Escherichia coli [5] = assay: Antituberculosis activity against Escherichia coli ATCC 25922 clinical isolate assessed as minimum drug level required for inhibition by MGIT 960 susceptibility test
[6] = test system: Mycobacterium avium subsp. paratuberculosis; assay: Antituberculosis activity against Mycobacterium paratuberculosis UCF-7 isolated from Crohn's disease patient assessed as colony counts at 4 ug after 12 days by MGIT 960 susceptibility test
[7] = test system: Mycobacterium avium subsp. paratuberculosis; assay: Antituberculosis activity against Mycobacterium paratuberculosis UCF-5 isolated from Crohn's disease patient assessed as minimum drug level required for killing after 56 days by MGIT 960 susceptibility test; outline: as §1
[8] = test system: Mycobacterium avium subsp. paratuberculosis; assay: Antituberculosis activity against Mycobacterium paratuberculosis ATCC 19698 isolated from bovine assessed as lowest drug level producing inhibition at 10^6 CFU of inoculum by agar counting method
Outline: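 ATCC 19698 at 10^6 CFU was exposed to drug (1.0–64.0 μg/ml) in MGIT ParaTB medium at 37°C. Aliquots taken at 3 and 5 days were centrifuged, resuspended in PBS and declumped with glass beads. Serial dilutions were plated in quadruplicate on 7H10/OADC/mycobactin J and counted after 8 weeks. Inhibition is the lowest concentration giving a 2 log10 (99%) CFU reduction.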

Sc1ncnc2nc[nH]c12 [MERCAPTOPURINE ANHYDROUS]
Activity (Escherichia coli [1]): >128 µg/mL | Activity (Mycolicibacterium phlei): 16 µg/mL | Activity (Mycobacterium avium): 8 µg/mL | Activity [2]: >32 µg/mL | Activity [3]: <1 µg/mL | Activity [4]: 1 µg/mL | Activity (Escherichia coli [5]): >128 µg/mL | log10CFU/ml [6]: 3.19 | Activity [7]: >32 µg/mL | Activity [8]: 1 µg/mL
